HEK293 NFkB inh: inhibitors of the PMA/ionomycin-induced NF-kB reporter in HEK293 cells | inhibition, % at 3 µM | AID 465 | 0.21% of 62,000 active | HEK-293 NF-kB luciferase reporter, luminescence;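 active = inhibition above the mean of all tested compounds plus 3 SD, cut at about 40% in these data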;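 note: 0% = stimulated DMSO wells and 100% = 10 µM reference inhibitor 5653914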
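Reagent: PMA plus ionomycin mix as NF-kB-activating stimulus. Assay system: NF-kB luciferase reporter HEK-293 cells. Technique: luminescence from luciferase substrate reagent. Incubation: 1 h compound pre-incubation, 16 h PMA/ionomycin at 37 °C. Benchmarks: DMSO only as uninhibited control, 10 µM reference inhibitor as full inhibition. Repeats: tested once.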
Her2 expr inh: Her2 kinase expression inhibition | P04626 | SKBR-3 HER2 protein level, AlphaScreen, 18-24 h; hits give low values | HER2 level % of control, % at 10 µM | 0.69% of 65,000 active;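 active = HER2 level under 5% of the carrier-only control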;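 note: 100% = DMSO carrier and 0% = 500 nM PU-H71 HSP90 inhibitor; lower value means stronger loss of Her2 protein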
Target sequence (P04626 whole entry, looked up): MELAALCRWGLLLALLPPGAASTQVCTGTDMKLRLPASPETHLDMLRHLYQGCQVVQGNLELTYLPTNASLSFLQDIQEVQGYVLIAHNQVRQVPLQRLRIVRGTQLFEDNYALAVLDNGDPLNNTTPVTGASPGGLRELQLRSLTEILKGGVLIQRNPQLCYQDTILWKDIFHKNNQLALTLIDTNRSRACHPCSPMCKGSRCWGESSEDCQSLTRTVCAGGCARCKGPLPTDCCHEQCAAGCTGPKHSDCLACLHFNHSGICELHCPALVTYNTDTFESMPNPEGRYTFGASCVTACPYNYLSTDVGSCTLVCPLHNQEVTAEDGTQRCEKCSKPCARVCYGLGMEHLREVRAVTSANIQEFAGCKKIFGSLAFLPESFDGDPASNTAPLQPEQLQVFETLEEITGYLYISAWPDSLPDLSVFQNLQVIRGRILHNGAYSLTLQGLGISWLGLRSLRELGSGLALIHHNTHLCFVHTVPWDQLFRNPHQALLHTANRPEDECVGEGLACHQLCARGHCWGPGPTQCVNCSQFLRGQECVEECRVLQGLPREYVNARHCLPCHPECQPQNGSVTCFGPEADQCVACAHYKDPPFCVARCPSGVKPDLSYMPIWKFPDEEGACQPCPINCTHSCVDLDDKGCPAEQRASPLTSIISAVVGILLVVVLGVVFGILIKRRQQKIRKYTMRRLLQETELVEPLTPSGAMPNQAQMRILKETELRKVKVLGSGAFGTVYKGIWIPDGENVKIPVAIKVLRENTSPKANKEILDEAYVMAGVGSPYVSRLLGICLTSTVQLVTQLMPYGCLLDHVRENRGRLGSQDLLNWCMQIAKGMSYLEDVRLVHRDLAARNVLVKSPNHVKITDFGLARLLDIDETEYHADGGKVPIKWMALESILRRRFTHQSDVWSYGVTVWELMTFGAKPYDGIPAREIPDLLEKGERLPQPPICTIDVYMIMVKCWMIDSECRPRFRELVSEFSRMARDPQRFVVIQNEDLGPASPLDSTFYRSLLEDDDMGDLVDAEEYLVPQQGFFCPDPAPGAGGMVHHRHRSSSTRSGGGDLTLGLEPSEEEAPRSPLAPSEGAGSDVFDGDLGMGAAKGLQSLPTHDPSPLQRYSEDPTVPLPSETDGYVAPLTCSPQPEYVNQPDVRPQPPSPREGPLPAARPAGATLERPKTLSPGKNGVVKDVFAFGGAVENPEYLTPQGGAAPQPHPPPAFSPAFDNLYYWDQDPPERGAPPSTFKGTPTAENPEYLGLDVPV
JNK3 blocker: inhibitors of human JNK3 kinase | inhibition, % at 8 µM | P53779 | 0.61% of 60,000 active | purified JNK3 kinase activity, HTS | AID 746; in the data active = inhibition above about 17%;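 note: 0% = DMSO and 100% = reference inhibitor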
AP complement: alternative pathway complement inhibition, orthogonal assay; Human serum alternative complement pathway, LPS-coated ELISA, C3 deposition; tested in compound mixtures; 0.08% of 62,000 active; inhibition, % at 5 µM;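 active = inhibition above 30% in each of the two pooled mixtures holding the compound, so the lower value exceeds 30%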;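 note: 0% = serum in Mg-EGTA without compound and 100% = EDTA serum blank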
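Medium: diluted human serum in Mg2+-EGTA GVB++. Assay system: human serum complement alternative pathway, C3 deposition onto LPS. Also added: Plate-bound LPS. Technique: Anti-C3 ELISA, OD 450 nm. Measure: percent inhibition. Incubation: 1 h at 37 °C. Dosing: 5 µM each compound, pools of ten, 50 µM per pool.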
MT1-MMP txn act: MT1-MMP promoter transcription activation; HT1080 MT1-MMP promoter luciferase reporter, luminescence, overnight; hits give high values; activation factor at 10 µM; 0.16% of 86,000 active;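 active = activation factor of at least 2 for MT1-MMP transcription at 10 µM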
* = called active by the depositor; . = no result given. Shown are actives, neighbours in structure and some others; about 1.1% of the full set was active somewhere.

SMILES	HEK293 NFkB inh	Her2 expr inh	JNK3 blocker	AP complement	MT1-MMP txn act
O=C(O)C1CCN(C(=O)c2ccccc2C(=O)N2CCC(C(=O)O)CC2)CC1	9.4	101.6	-7.6	7.4	0.9
Nc1ccc2oc(-c3ccccn3)nc2c1	-7.1	99.5	.	11.8	1.4
Cc1cc(C(=O)CN2C(=O)c3ccccc3S2(=O)=O)c(C)n1CC1CCCO1 (configuration not stated)	84.5*	82.8	-6.3	-2.2	.
COc1ccc(-n2nnc3c(SCC(=O)NCC4CCCO4)ncnc32)cc1 (configuration not stated)	2.1	-0.9*	-2.7	16.6	1
CC1(C(=O)NCc2cccnc2)CCC(=O)N1Cc1cccs1 (configuration not stated)	10.7	111.2	-5.8	35.6*	1.1
CCCCNC(=O)CC1N=C2c3ccccc3N=C(SCC(=O)Nc3cccc(C)c3)N2C1=O (configuration not stated)	19.2	83.1	.	1.7	.
CCOC(=O)c1cccc2c1-c1ccccc1/C2=N/O	-1.2	67.3	52.8*	0.6	1.2
CCCN1Cc2cccc(C(=O)NCc3ccc4c(c3)OCO4)c2C1=O	9.8	122.7	23.8*	0.8	1.2
CC(=O)c1cccc(NC(=O)NC2CCCCC2)c1	3.5	93.7	0.8	2.9	1.2
O=c1c2ccccc2nc(-c2ccco2)n1CCCn1ccnc1	3.2	99.2	17.5*	0.6	1.1
CCc1cc(C(=O)Nc2ccc(C)cc2Br)cs1	.	.	.	.	2*
COc1ccccc1NC(=O)COc1ccc(CO)cc1Cl	6.9	93.0	18.6*	2.3	1.2
CC(C)c1nnc(NC(=O)CCS(=O)(=O)c2nc(-c3cccs3)cc(C(F)(F)F)n2)s1	6.0	-19.0*	-2.8	-0.6	1
CCOC(=O)C1=C(C)N=c2s/c(=C\c3ccncc3)c(=O)n2C1c1ccc2c(c1)OCO2 (configuration not stated)	17.4	-75.3*	.	6.4	1
O=c1c2ccccc2nc(-c2cccc(Cl)c2)n1O	-0.4	81.5	-3.0	4.2	1.2
CCCCOC(=O)C(C#N)c1nc2ccccc2nc1N1CCN(Cc2ccc3c(c2)OCO3)CC1 (configuration not stated)	15.4	-54.8*	-1.8	11.5	1
COc1ccccc1-c1cc(C(F)(F)F)nc(S(=O)(=O)CCCC(=O)NC(C)C)n1	20.6	-12.9*	7.3	17.6	1
O=C1CCc2nc3sc4c(c3c(=O)n2N1)CCCC4	-0.5	109.9	-1.1	2.4	0.9
Cc1ccc2c(c1)CCCN2C(=O)c1c(C)noc1C	5.0	121.9	-4.5	8.7	1
CCN(CC)c1ccc(Nc2nc(N3CCOCC3)c3ccccc3n2)cc1	.	.	.	.	1.3
Cc1nnc(SCC(=O)Nc2c(Cl)cccc2Cl)[nH]c1=O	0.6	96.7	-3.0	5.0	1.1
c1ccc(-c2nc3c(ccc4ccccc43)[nH]2)nc1	.	.	.	.	2.3*
CCOc1ccc(Nc2cc(C)nc(-n3nc(C)cc3C)n2)cc1	19.4	40.0	1.6	0.9	0.6
O=C(CCCn1c(=O)[nH]c2cc(Cl)ccc2c1=O)NCCCN1CCCC1	12.2	118.8	.	-8.2	.
CC(=O)Nc1cc(OC(C)=O)c2nonc2c1OC(C)=O	-2.0	-6.9*	47.2*	25.2	0.8
SMILES	HEK293 NFkB inh	Her2 expr inh	JNK3 blocker	AP complement	MT1-MMP txn act
CC1CCc2nc(N)c(C#N)c(-c3cccnc3)c2C1 (configuration not stated)	.	95.5	.	3.4	1.2
C=CCNc1nc(-c2ccc(OC)cc2OC)cs1	-8.4	48.7	-6.2	-1.8	2*
Cc1ccc(S(=O)(=O)NC(=O)Nc2c(C)n(C)n(-c3ccccc3)c2=O)cc1	10.1	97.6	-1.2	22.6	1.3
Nc1c(S(=O)(=O)c2cccc(Cl)c2)c2nc3ccccc3nc2n1/N=C/c1ccc(O)c(O)c1	6.9	-13.1*	-2.5	14.3	0.8
N#Cc1sc2nc3c(c(-c4ccco4)c2c1N)CCCC3	6.4	94.6	17.4*	6.2	1
COC(=O)c1[nH]c2c(c1C)C(=O)CC(c1ccccc1)C2 (configuration not stated)	44.5*	76.2	6.1	-2.2	.
CCN(CC)CCNc1ncnc2c1[nH]c1ccc(OC)cc12	.	76.5	-4.7	.	1.2
COc1cccc(Cn2c(NCc3ccco3)nc3c2c(=O)n(C)c(=O)n3C)c1	.	100.8	-4.3	.	0.9
CCOC(=O)C1C(c2ccccc2Cl)NC(=O)N(C)C1(O)C(F)(F)F (configuration not stated)	5.4	-28.4*	-5.4	7.8	1
COc1cccc(-n2c(SCC#N)nnc2-c2cnccn2)c1	0.5	64.5	-2.6	7.7	1.1
Cc1noc(C)c1S(=O)(=O)N1CCC(C(=O)N2CCN(Cc3ccc4c(c3)OCO4)CC2)CC1	22.8	114.6	.	16.0	1.1
O=C(Oc1ccc(Cl)c2cccnc12)N1CCOCC1	2.9	1.0*	-2.2	17.7	1
CCC(Sc1nc(C)cc(C)n1)C(=O)Nc1ccc(Cl)cn1 (configuration not stated)	.	.	.	.	2*
O=C(Cc1ccccc1)Nc1nc2ccccc2s1	.	.	.	.	2*
c1ccc(-c2nnc(-c3ccccc3)o2)cc1	.	.	.	.	1.6
O=C1CCCC(O)=C1C=Nc1ccc(O)cc1	14.8	124.2	6.2	-15.8	0.9
CCCCc1ccc(-c2ccc(Br)cc2)nc1	.	.	.	.	2*
CCSc1nc(-c2ccco2)ccc1C#N	7.1	38.6	-1.6	-9.0	1
CC(C)Cn1c(=O)c(C(=O)Nc2ccncc2)c(O)c2ccccc21	6.7	-13.2*	-14.7	5.6	0.9
CCCn1c(SCc2ccccc2)nc2c1c(=O)[nH]c(=O)n2C	8.4	91.7	-4.4	11.9	1.1
CCc1cc(C(=O)NNC(=S)Nc2cccc(C)c2)cs1	.	.	.	.	1.9
CCCN(CCC)CCNC(=O)c1cc2c(=O)n(C)c3ccccc3c2n1C	0.2	104.3	3.2	2.0	1.2
COc1cc(CC(=O)Nc2sccc2C(N)=O)cc(OC)c1OC	11.8	74.5	55.8*	-15.7	1
COc1ccccc1-c1cc(C(F)(F)F)nc(S(=O)(=O)CCCC(=O)Nc2cc(C)on2)n1	24.9	-16.3*	11.8	7.9	1
CC1=Nn2c(nc(-c3ccccc3)c2-c2ccccc2)N(CC(N)=O)C(=O)C1	3.9	104.9	5.9	21.6	1.1
Cc1ccc(/C=C/C2=Cc3c(sc(NC(=O)CSc4n[nH]c(N)n4)c3C#N)C(C)(C)C2)o1	5.2	-1.5*	6.0	7.6	1.2
COc1ccc(/C=N/n2cnnc2SCCO)cc1OC	8.1	103.3	5.2	8.7	1.1

Screens: PubChem BioAssay, several laboratories
